ChEMBL document CHEMBL5303300, “EUbOPEN Chemogenomics Library - Multiplex” (2023)
Values joined by “and” are separate entries in the source; they are usually repeats but may differ in a detail not shown here. Equal entries are not always repeated.

Test system: Fibroblast
Test: Multiplex assay against human fibroblast
Format: toxicity, cell-based
Conditions: number of replicates 2
Procedure, shortened: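 Four dyes were applied at seeding to live cells: Hoechst33342, BioTracker Green Microtubule Cytoskeleton Dye, MitoTracker Red and Annexin V Alexa Fluor 680. Imaging after compound addition used a CQ1 microscope at 37°C and 5% CO2. CellPathfinder machine-learning gating then sorted cells into Hoechst high-intensity objects or normal cells, normal cells into healthy, pyknosed or fragmented nuclei, and pyknosed cells into mitotic or apoptotic, with tubulin, mitochondrial-mass and membrane-permeability phenotypes given as per cents of healthy-nucleus cells.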

[1] = 12 h, 1 µM, compound concentration 1 uM
[2] = 12 h, 10 µM, compound concentration 10 uM
[3] = 24 h, 1 µM, compound concentration 1 uM
[4] = 24 h, 10 µM, compound concentration 10 uM
[5] = 48 h, 1 µM, compound concentration 1 uM
[6] = 48 h, 10 µM, compound concentration 10 uM

With NC(=O)c1ccc(-c2nc(-c3ccc4c(c3)OCCO4)c(-c3ccccn3)[nH]2)cc1 the “Population Apoptotic (%)” value [1] was 31% and 28%, the “Population Fragmented Nuclei (%)” value [1] was 5% and the “Population Healthy Nuclei (%)” value [1] was 81% and 72%. For the same molecule, the “Population Hoechst High Intensity Objects (%)” value [1] was 0%, the “Population Membrane Permeable-Phenotype (%)” value [1] was 8% and 4% and the “Population Mitochondria Different-Phenotype (%)” value [1] was 0% and 2%. For the same molecule, the “Population Mitotic Cells (%)” value [1] was 68% and 71%, the “Population Normal (%)” value [1] was 100% and the “Population Pyknosed Nuclei (%)” value [1] was 13% and 22%. For the same molecule, the “Population Tubulin-Different-Phenotype (%)” value [1] was 15% and 6%, the “Total Cell Count” value [1] was 265 and 208 and the “Population Apoptotic (%)” value [2] was 26% and 17%. The “Population Fragmented Nuclei (%)” value [2] was 10% and 18%, the “Population Healthy Nuclei (%)” value [2] was 57% and 67% and the “Population Hoechst High Intensity Objects (%)” value [2] was 0%. The “Population Membrane Permeable-Phenotype (%)” value [2] was 1% and 3%, the “Population Mitochondria Different-Phenotype (%)” value [2] was 0% and 1% and the “Population Mitotic Cells (%)” value [2] was 73% and 82%. For the same molecule, the “Population Normal (%)” value [2] was 100%, the “Population Pyknosed Nuclei (%)” value [2] was 32% and 13% and the “Total Cell Count” value [2] was 187 and 209. For the same molecule, the “Population Apoptotic (%)” value [3] was 50% and 53%, the “Population Fragmented Nuclei (%)” value [3] was 9% and 11% and the “Population Healthy Nuclei (%)” value [3] was 83% and 67%. The “Population Hoechst High Intensity Objects (%)” value [3] was 0%, the “Population Membrane Permeable-Phenotype (%)” value [3] was 4% and 2% and the “Population Mitochondria Different-Phenotype (%)” value [3] was 0%. For the same molecule, the “Population Mitotic Cells (%)” value [3] was 50% and 46%, the “Population Normal (%)” value [3] was 100% and 99% and the “Population Tubulin-Different-Phenotype (%)” value [3] was 12% and 5%. For the same molecule, the “Total Cell Count” value [3] was 287 and 229, the “Population Apoptotic (%)” value [4] was 37% and 14% and the “Population Fragmented Nuclei (%)” value [4] was 12% and 24%. The “Population Healthy Nuclei (%)” value [4] was 70% and 69%, the “Population Hoechst High Intensity Objects (%)” value [4] was 0% and the “Population Membrane Permeable-Phenotype (%)” value [4] was 2%. For the same molecule, the “Population Mitochondria Different-Phenotype (%)” value [4] was 1%, the “Population Mitotic Cells (%)” value [4] was 62% and 85% and the “Population Normal (%)” value [4] was 99% and 100%. For the same molecule, the “Population Pyknosed Nuclei (%)” value [4] was 16% and 6%, the “Population Tubulin-Different-Phenotype (%)” value [4] was 10% and 5% and the “Total Cell Count” value [4] was 209 and 225. For the same molecule, the “Population Apoptotic (%)” value [5] was 56% and 77%, the “Population Fragmented Nuclei (%)” value [5] was 12% and 14% and the “Population Healthy Nuclei (%)” value [5] was 82% and 73%. For the same molecule, the “Population Hoechst High Intensity Objects (%)” value [5] was 0%, the “Population Membrane Permeable-Phenotype (%)” value [5] was 4% and the “Population Mitochondria Different-Phenotype (%)” value [5] was 0%. For the same molecule, the “Population Mitotic Cells (%)” value [5] was 43% and 22%, the “Population Normal (%)” value [5] was 100% and 99% and the “Population Pyknosed Nuclei (%)” value [5] was 5% and 12%. The “Population Tubulin-Different-Phenotype (%)” value [5] was 5% and 4%, the “Total Cell Count” value [5] was 309 and 221 and the “Population Apoptotic (%)” value [6] was 33% and 40%. For the same molecule, the “Population Fragmented Nuclei (%)” value [6] was 16% and 24%, the “Population Healthy Nuclei (%)” value [6] was 76% and 73% and the “Population Hoechst High Intensity Objects (%)” value [6] was 0%. For the same molecule, the “Population Membrane Permeable-Phenotype (%)” value [6] was 0% and 2%, the “Population Mitochondria Different-Phenotype (%)” value [6] was 0% and 1% and the “Population Mitotic Cells (%)” value [6] was 66% and 60%. The “Population Normal (%)” value [6] was 100%, the “Population Pyknosed Nuclei (%)” value [6] was 6% and 2% and the “Population Tubulin-Different-Phenotype (%)” value [6] was 11% and 7%. For the same molecule, the “Total Cell Count” value [6] was 216 and 234.
